These results are taken from ChEMBL document CHEMBL1147187, “Design and synthesis of new potent dipeptidyl peptidase IV inhibitors with enhanced ex vivo duration” (Bioorg Med Chem, 2007).

In data set [1] the target is Dipeptidyl peptidase 4 (Rattus norvegicus) (UniProt P14740). Briefly: Ex vivo inhibition of DPP4 in Sprague-Dawley rat plasma at 1 mg/kg, po after 6 hrs. The class given is organism-based. More on the design: dose 1 mg/kg. The essentials:
(§1)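 Male SD rats, 6–7 weeks old, fasted at least 8 h, given a single oral dose of 1 mg/kg in 0.5% methyl cellulose. Jugular vein blood taken before dosing and serially to 10 h (12 h in the species comparison). Plasma mixed with substrate (50 µL of 60 µM Gly-Pro-AMC). Initial fluorescence rate over 15 min at 37 °C; % inhibition is relative to basal activity.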

The target is the same in data set [2]. Briefly: Ex vivo inhibition of DPP4 in Sprague-Dawley rats plasma at 1 mg/kg, po after 10 hrs. The class given is organism-based. Set-up: dose 1 mg/kg. The essentials:
as §1

For data set [3] the target is unchanged. The data set is described as follows: Ex vivo inhibition of DPP4 in Sprague-Dawley rats plasma at 1 mg/kg, po after 12 hrs. The class given is organism-based. More on the design: dose 1 mg/kg. The essentials: as §1
The test system of a further data set is Canis familiaris. The data set is described as follows: Ex vivo inhibition of DPP4 in Beagle dog at 1 mg/kg, po after 12 hrs. Format: functional. Conditions: Canis lupus familiaris. The method in brief: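 Male beagle dogs (11–15 kg) and male cynomolgus monkeys (3.5–6 kg), fasted 8 h, given a single oral dose of 1 mg/kg in 0.5% methyl cellulose. Femoral vein blood taken before dosing and at 12 h. Plasma DPP-IV activity measured as the initial rate of Gly-Pro-AMC cleavage (fluorescence, ex 355/em 460 nm, 37 °C); % inhibition is relative to basal activity.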

The nature of data set [4]: Stability in Tris buffer at pH 7.4 after 24 hrs. Conditions: read-out: Stability. Format: physicochemical. The essentials: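 Remaining percentage measured after incubation in 100 mM Tris buffer, pH 7.4, at room temperature for 24 h.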
The test system of another data set is Cynomolgus monkey. Briefly: animal or person. Conditions: Macaca fascicularis, po, 12 h, read-out: Inhibition.
For data set [5], the system named is Rattus norvegicus. Briefly: Suppression of glucose level in Sprague-Dawley rats at 1 mg/kg, po administered 30 mins prior to glucose by glucose tolerance test. The class given is functional, organism-based. Set-up: dose 1 mg/kg. The method in brief: (§2)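 Male SD rats (364–473 g), fasted at least 20 h, given vehicle (0.5% methyl cellulose) or 1 mg/kg orally at −0.5 h. Oral glucose 1 g/kg given at 0, 6 and 12 h. Tail-vein blood collected into heparinized tubes from −0.08 h to 14 h. Plasma glucose measured by glucose oxidase–peroxidase dye method.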

The subject of data set [6] is Rattus norvegicus. The data set is described as follows: Suppression of glucose level in Sprague-Dawley rats at 1 mg/kg, po administered 30 mins prior to glucose by glucose tolerance test after 6 hrs. The class given is functional, organism-based. More on the design: dose 1 mg/kg. The essentials: as §2
The subject of data set [7] is Rattus norvegicus. The data set is described as follows: Suppression of glucose level in Sprague-Dawley rats at 1 mg/kg, po administered 30 mins prior to glucose by glucose tolerance test after 12 hrs. Format: functional, organism-based. Set-up: dose 1 mg/kg. The essentials: as §2

SMILES strings stand for the structures. The source made the active and inactive calls. No cut-off for these calls is given here.

Dipeptidyl peptidase 4 (Rattus norvegicus), sequence (P14740 whole entry, looked up): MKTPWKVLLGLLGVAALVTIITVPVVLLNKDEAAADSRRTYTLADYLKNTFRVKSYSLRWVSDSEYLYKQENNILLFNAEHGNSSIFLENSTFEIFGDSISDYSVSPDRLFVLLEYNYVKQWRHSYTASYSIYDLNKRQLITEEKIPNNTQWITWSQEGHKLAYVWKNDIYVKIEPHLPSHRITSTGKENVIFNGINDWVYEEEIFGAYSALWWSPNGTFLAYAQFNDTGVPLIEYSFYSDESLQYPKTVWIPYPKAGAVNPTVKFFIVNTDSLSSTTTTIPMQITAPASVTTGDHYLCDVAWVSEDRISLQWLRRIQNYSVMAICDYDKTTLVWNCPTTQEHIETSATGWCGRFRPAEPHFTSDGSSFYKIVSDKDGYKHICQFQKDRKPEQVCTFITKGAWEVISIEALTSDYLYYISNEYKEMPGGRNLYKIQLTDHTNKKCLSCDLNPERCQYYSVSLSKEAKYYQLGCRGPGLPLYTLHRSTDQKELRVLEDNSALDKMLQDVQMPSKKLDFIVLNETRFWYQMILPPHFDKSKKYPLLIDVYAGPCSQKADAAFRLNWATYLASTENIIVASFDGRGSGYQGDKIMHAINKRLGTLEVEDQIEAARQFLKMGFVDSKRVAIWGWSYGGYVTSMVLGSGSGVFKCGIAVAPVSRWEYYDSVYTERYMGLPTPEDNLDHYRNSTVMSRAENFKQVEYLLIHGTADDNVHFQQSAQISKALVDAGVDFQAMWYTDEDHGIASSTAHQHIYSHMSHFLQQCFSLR

On to `C=CC[C@@H]1CN[C@H](C(=O)N2CCC[C@H]2C#N)C1`, for which, in data set [1], the inhibition was 38%.

Turning to `CCN(C)C(=O)[C@@H]1CN[C@H](C(=O)N2CCC[C@H]2C#N)C1`, the inhibition was determined as 71% in data set [1] and 34% in data set [2].

On to `CN(C)C(=O)[C@@H]1CN[C@H](C(=O)N2CCC[C@H]2C#N)C1`, for which the inhibition in data set [1] worked out at 76%; in data set [2] it was 52%; in data set [3] it was 24%. Further, the inhibition in vivo at 1 mg/kg with Canis familiaris is 45%; with Cynomolgus monkey, 44%. For the same molecule, the remaining at 24 h in [4] worked out at 52%.

In data set [1], `N#C[C@@H]1CCCN1C(=O)[C@@H]1C[C@H](CCO)CN1` had an inhibition of 64%.

As to `N#C[C@@H]1CCCN1C(=O)[C@@H]1C[C@H](C(=O)N2CCC2)CN1`, the inhibition in data set [1] stood at 77%; in [2], 46%.

As to `CNC(=O)[C@@H]1CN[C@H](C(=O)N2CCC[C@H]2C#N)C1`, the inhibition was 75% in [1] and 28% in data set [2].

Regarding `N#C[C@@H]1CCCN1C(=O)[C@@H]1C[C@H](C(=O)N2CCOCC2)CN1`, the inhibition in data set [1] came to 73%; in data set [2] it was 44%.

Turning to `C[C@@H]1N[C@H](C(=O)N2CCC[C@H]2C#N)C[C@@H]1C(=O)N1CCC1`, the results for the inhibition in [1] and in data set [2] were 94% and 88%, respectively.

`CN(C)C(=O)C[C@@H]1CN[C@H](C(=O)N2CCC[C@H]2C#N)C1` yielded an inhibition in data set [1] of 66%.

Take `N#C[C@@H]1CCCN1C(=O)[C@@H]1C[C@H](C(=O)N2CCCCCC2)CN1`: in data set [1], the inhibition stood at 68%.

Take `N#C[C@@H]1CCCN1C(=O)[C@@H]1C[C@H](CC(=O)O)CN1`: in data set [1], the inhibition was 58%.

`N#C[C@@H]1CCCN1C(=O)[C@@H]1CCCN1` showed an inhibition in data set [1] of 20%.

On to `C[C@@H]1N[C@H](C(=O)N2CCC[C@H]2C#N)C[C@@H]1C(=O)N(C)C`, for which the inhibition in data set [1] was determined as 95%; in data set [2], 84%; in data set [3], 81%. Further, the inhibition in vivo at 1 mg/kg in the data set on Canis familiaris came out at 98%; with Cynomolgus monkey, 93%. Also, the outcome in the data set on Rattus norvegicus [5], in the data set with Rattus norvegicus [6] and in the data set on Rattus norvegicus [7] was Active. The remaining at 24 h in data set [4] came to 92%.

`CCCNC(=O)[C@@H]1CN[C@H](C(=O)N2CCC[C@H]2C#N)C1`: the inhibition in data set [1] stood at 59%; in [2], 21%.

Turning to `C[C@@H]1N[C@H](C(=O)N2CCC[C@H]2C#N)C[C@@H]1C(=O)N1CCOCC1`, the inhibition in data set [1] worked out at 94%; in data set [2] it was 85%. For the same molecule, the inhibition in vivo at 1 mg/kg was found to be 98% with Canis familiaris and 90% in the data set with Cynomolgus monkey.

As to `N#C[C@@H]1CCCN1C(=O)[C@@H]1C[C@H](C(=O)N2CCCCCCC2)CN1`, the inhibition in [1] worked out at 63%.

For `C[C@@H]1N[C@H](C(=O)N2CCC[C@H]2C#N)C[C@@H]1C(=O)N1Cc2ccccc2C1`, the inhibition in [1] came out at 86%; in [2] it was 77%; in data set [3], 71%. Further, the inhibition in vivo at 1 mg/kg in the data set on Canis familiaris came out at 16%.

For the molecule `CCN(CC)C(=O)[C@@H]1CN[C@H](C(=O)N2CCC[C@H]2C#N)C1`, in [1], the inhibition worked out at 43%.

Consider `C[C@@H]1N[C@H](C(=O)N2CCC[C@H]2C#N)C[C@@H]1C(=O)N1CCSCC1`, for which the inhibition in [1] worked out at 92%; in data set [2], 85%.

On to `N#C[C@@H]1CCCN1C(=O)[C@@H]1C[C@H](C(=O)N2CCSCC2)CN1`, for which the inhibition in data set [1] is 72%; in data set [2], 19%.

With `C[C@@H]1N[C@H](C(=O)N2CCC[C@H]2C#N)C[C@@H]1C(=O)N1CCCC1`, the inhibition is 94% in data set [1], 88% in data set [2] and 82% in data set [3]. For the same molecule, the inhibition in vivo at 1 mg/kg with Canis familiaris and in the data set on Cynomolgus monkey was 95% each time.

Consider `CCN(C)C(=O)[C@H]1C[C@@H](C(=O)N2CCC[C@H]2C#N)N[C@H]1C`, for which the inhibition in [1] stood at 92%; in data set [2], 79%; in [3], 74%. The results for the inhibition in vivo at 1 mg/kg with Canis familiaris and in the data set with Cynomolgus monkey were 89% and 95%, respectively.

With `N#C[C@@H]1CCCN1C(=O)[C@@H]1C[C@H](C(N)=O)CN1`, the inhibition was 47% in data set [1] and 20% in data set [2].

In the case of `N#C[C@@H]1CCCN1C(=O)[C@@H]1C[C@H](C(=O)N2CCCCC2)CN1`, the inhibition in [1] was 84%; in [2] it was 50%.

On to `C[C@@H]1N[C@H](C(=O)N2CCC[C@H]2C#N)C[C@@H]1C(=O)N1CCCCC1`, for which the values for the inhibition in data set [1] and in data set [2] were 91% and 81%, respectively.

The molecule `CCC[C@@H]1CN[C@H](C(=O)N2CCC[C@H]2C#N)C1` had an inhibition in data set [1] of 50%.

`CCNC(=O)[C@@H]1CN[C@H](C(=O)N2CCC[C@H]2C#N)C1`: the inhibition in data set [1] worked out at 60%; in data set [2], 19%.

As to `N#C[C@@H]1CCCN1C(=O)[C@@H]1C[C@H](CO)CN1`, the inhibition in data set [1] amounted to 64%.

Regarding `CN(C)C(=O)CC[C@@H]1CN[C@H](C(=O)N2CCC[C@H]2C#N)C1`, in [1], the inhibition came to 58%.

As to `N#C[C@@H]1CCCN1C(=O)[C@@H]1C[C@H](C(=O)N2CCCC2)CN1`, the inhibition was found to be 85% in data set [1] and 40% in data set [2].

What is called inhibition is the percentage by which the read-out fell short of the control.
